Test results from paper PMC6363533 (Biochemistry, 2018).
Marks after values point to notes of the source that are not given here.

Experiments:
factor IXa = factor IXa (Homo sapiens, UniProt P00740); format: biochemical; details: for kH FIXa, association rate constant of heparin-complexed antithrombin / kH FIXa, fractional wild-type value (in parentheses): natural pentasaccharide complex; for kH FIXa, association rate constant of heparin-complexed antithrombin / kH FIXa, fractional wild-type value (in parentheses) / k−H FIXa, association rate constant of free antithrombin / k−H FIXa, fractional wild-type value (in parentheses): 20 mM MES; for kH FIXa, association rate constant of heparin-complexed antithrombin / k−H FIXa, association rate constant of free antithrombin: 5 mM CaCl2, 0.1 % PEG 8000, pH 6.0, 25°C, ±S.E.; for kH FIXa, fractional wild-type value (in parentheses) / k−H FIXa, fractional wild-type value (in parentheses): 5 mM CaCl2, pH 6.0, 25°C; for k−H FIXa, association rate constant of free antithrombin / k−H FIXa, fractional wild-type value (in parentheses): absence of heparin; for Heparin-activated reactivity with factor IXa, % of wild-type: saturating natural pentasaccharide, MES/Ca2+ pH 6 buffer
Chain of factor IXa (P00740 47-191 limits assumed): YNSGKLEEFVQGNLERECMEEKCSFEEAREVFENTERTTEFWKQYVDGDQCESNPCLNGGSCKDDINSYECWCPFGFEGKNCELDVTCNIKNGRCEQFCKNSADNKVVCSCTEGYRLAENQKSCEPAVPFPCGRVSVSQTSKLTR
Chain of factor IXa (P00740 227-461 limits assumed): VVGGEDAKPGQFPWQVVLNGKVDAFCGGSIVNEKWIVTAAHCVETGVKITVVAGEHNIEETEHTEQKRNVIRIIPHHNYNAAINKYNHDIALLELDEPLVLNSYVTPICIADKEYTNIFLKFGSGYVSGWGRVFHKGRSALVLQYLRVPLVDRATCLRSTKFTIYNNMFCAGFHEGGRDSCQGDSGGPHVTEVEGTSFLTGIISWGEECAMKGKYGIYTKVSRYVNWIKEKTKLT

factor Xa = factor Xa (Homo sapiens, UniProt P00742); format: biochemical; details: for k−H FXa, association rate constant of free antithrombin / k−H FXa, fractional wild-type value (in parentheses) / Enhancement of basal reactivities with both factors Xa and IXa: absence of heparin; for k−H FXa, association rate constant of free antithrombin / k−H FXa, fractional wild-type value (in parentheses) / kH FXa, association rate constant of heparin-complexed antithrombin / kH FXa, fractional wild-type value (in parentheses): 20 mM MES; for k−H FXa, association rate constant of free antithrombin / kH FXa, association rate constant of heparin-complexed antithrombin: 5 mM CaCl2, 0.1 % PEG 8000, pH 6.0, 25°C, ±S.E.; for k−H FXa, fractional wild-type value (in parentheses) / kH FXa, fractional wild-type value (in parentheses): 5 mM CaCl2, pH 6.0, 25°C; for kH FXa, association rate constant of heparin-complexed antithrombin / kH FXa, fractional wild-type value (in parentheses): natural pentasaccharide complex; for Enhancement of basal reactivities with both factors Xa and IXa: relative to wild-type, range covers factor Xa and factor IXa
Chain of factor Xa (P00742 41-179 limits assumed): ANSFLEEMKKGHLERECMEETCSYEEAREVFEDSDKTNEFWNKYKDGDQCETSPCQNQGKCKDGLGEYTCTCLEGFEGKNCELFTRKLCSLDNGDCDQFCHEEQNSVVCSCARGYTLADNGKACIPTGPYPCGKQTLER
Chain of factor Xa (P00742 235-488 limits assumed): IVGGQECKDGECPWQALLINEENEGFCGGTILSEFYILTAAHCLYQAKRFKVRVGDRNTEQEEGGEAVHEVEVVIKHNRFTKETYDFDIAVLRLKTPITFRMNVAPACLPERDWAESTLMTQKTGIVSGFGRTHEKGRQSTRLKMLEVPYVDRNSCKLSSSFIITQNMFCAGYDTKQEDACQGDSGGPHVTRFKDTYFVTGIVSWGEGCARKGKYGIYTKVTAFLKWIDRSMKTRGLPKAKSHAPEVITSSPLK

Rapid = format: binding; details: for Limiting rate constant at heparin saturation (k+2 + k−2) / 1/K2 / k+2, forward conformational activation rate constant / k−2, reverse conformational activation rate constant: natural pentasaccharide; for 1/K2 / k+2, forward conformational activation rate constant / k−2, reverse conformational activation rate constant: I 0.04, pH 6.0, 25°C; for k+2, forward conformational activation rate constant / k−2, reverse conformational activation rate constant: ±S.E.; for k−2, reverse conformational activation rate constant: possibly overestimated (conformational selection pathway)
[1] = format: binding; details: for Kd: read-out: KD,obs, I 0.04, pH 6.0, 25°C, measured directly at I 0.04 or calculated from the ionic strength dependence of KD,obs; for Kd / Loss of nonionic binding energy relative to wild-type: natural pentasaccharide
How it was run: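 Recombinant His-tagged antithrombin (~100 nM), expressed in Sf9 and Ni-NTA purified, was titrated with pentasaccharide at 25°C. Binding was followed by tryptophan fluorescence enhancement (ex 280 nm, em 340 nm). Stocks were diluted extensively. Data were fit by quadratic binding equation for KD and stoichiometry.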

[2] = estimated based on factor Xa reactivity enhancements

Molecule | kH FIXa, association rate constant of heparin-complexed antithrombin (factor IXa) | kH FIXa, fractional wild-type value (in parentheses) (factor IXa) | k−H FXa, association rate constant of free antithrombin (factor Xa) | k−H FXa, fractional wild-type value (in parentheses) (factor Xa) | kH FXa, association rate constant of heparin-complexed antithrombin (factor Xa) | kH FXa, fractional wild-type value (in parentheses) (factor Xa) | Limiting rate constant at heparin saturation (k+2 + k−2) (Rapid; I 0.04, pH 6, 25°C) [s⁻¹] | 1/K2 (Rapid; 1/K2 = (K1/KD,obs) − 1) | k+2, forward conformational activation rate constant (Rapid) [s⁻¹] | Kd [1] [nM] | k−H FIXa, association rate constant of free antithrombin (factor IXa) | k−H FIXa, fractional wild-type value (in parentheses) (factor IXa) | Enhancement of basal reactivities with both factors Xa and IXa (factor Xa) | Loss of nonionic binding energy relative to wild-type [1] [%] | further results
MKR: His-tagged recombinant β-antithrombin variant with Lys114 mutated to Met | 2.1±0.1 × 10^3 M^−1s^−1 | 0.21 | 2.6±0.3 × 10^2 M^−1s^−1 | 0.46 | 6.4±0.3 ×10^4 M^−1s^−1 | 0.83 | 40 | 8^c | 17 ± 2 | 560 | – | – | – | – | k+2, forward conformational activation rate constant (Rapid; listed as Lys114): ~ 20 s^−1; k−2, reverse conformational activation rate constant (Rapid): 23±2^c s^−1
KKM: His-tagged recombinant β-antithrombin variant with Arg129 mutated to Met | 6.2±0.3 × 10^3 M^−1s^−1 | 0.62 | 1.3±0.1 × 10^3 M^−1s^−1 | 2.3 | 7.6±0.3 ×10^4 M^−1s^−1 | 0.99 | 1020 | 10000 | 1020 ± 120 | 0.16 | 6.9±0.4 × 10^1 M^−1s^−1 | 1.3 | 1.3–2.3 fold | 17 | –
KMR: His-tagged recombinant β-antithrombin variant with Lys125 mutated to Met | 6.8±0.8 × 10^3 M^−1s^−1 | 0.68 | 1.2±0.1 × 10^3 M^−1s^−1 | 2.1 | 8.1±0.3 ×10^4 M^−1s^−1 | 1.1 | 550 to 690 | 4300 | 550 ± 40 | 0.86 | 9.6±0.6 × 10^1 M^−1s^−1 | 1.8 | 1.3–2.3 fold | 24 | –
KKR (WT): Recombinant wild-type β-antithrombin (Asn135 mutated to Gln) with C-terminal 6XHis-tag, expressed in Sf9 insect cells | – | 1 | 5.7±0.4 × 10^2 M^−1s^−1 | 1 | – | 1 | – | 6 × 10^6 | 1140 ± 110 | – | 5.4±0.4 × 10^1 M^−1s^−1 | 1 | – | – | –
KMM: His-tagged recombinant β-antithrombin double mutant, Lys125 and Arg129 mutated to Met (protein, left off: His6, C-terminal, kept) HGSPVDICTAKPRDIPMNPMCIYRSPEKKATEDEGSEQKIPEATNRRVWELSKANSRFATTFYQHLADSKNDNDNIFLSPLSISTAFAMTKLGACNDTLQQLMEVFKFDTISEKTSDQIHFFFAMLNCMLYRKAQKSSKLVSANRLFGDKSLTFNETYQDISELVYGAKLQPLDFKENAEQSRAAINKWVSNKTEGRITDVIPSEAINELTVLVLVNTIYFKGLWKSKFSPENTRKELFYKADGESCSASMMYQEGKFRYRRVAEGTQVLELPFKGDDITMVLILPKPEKSLAKVEKELTPEVLQEWLDELEEMMLVVHMPRFRIEDGFSLKEQLQDMGLVDLFSPEKSKLPGIVAEGRDDLYVSDAFHKAFLEVNEEGSEAAASTAVVIAGRSLNPNRVTFKANRPFLVFIREVPLNTIIFMGRVANPCVK | 3.6±0.2 × 10^3 M^−1s^−1 | 0.36 | 2.0±0.1 ×10^3 M^−1s^−1 | 3.5 | 5.6±0.4 ×10^4 M^−1s^−1 | 0.73 | 550 to 690 | ~400^c | 690 ± 240 | 70 | 1.5±0.2 × 10^2 M^−1s^−1 | 2.8 | 2.8–3.5 fold | – | k−2, reverse conformational activation rate constant (Rapid): 74±7^c s^−1; k−2, reverse conformational activation rate constant (Rapid; listed as Lys125/Arg129): ~ 70 s^−1; Heparin pentasaccharide binding stoichiometry [1]: ~0.5 mole heparin/mole antithrombin
MMR: His-tagged recombinant β-antithrombin double mutant, Lys114 and Lys125 mutated to Met (protein, left off: His6, C-terminal, kept) HGSPVDICTAKPRDIPMNPMCIYRSPEKKATEDEGSEQKIPEATNRRVWELSKANSRFATTFYQHLADSKNDNDNIFLSPLSISTAFAMTKLGACNDTLQQLMEVFKFDTISEMTSDQIHFFFAMLNCRLYRKAQKSSKLVSANRLFGDKSLTFNETYQDISELVYGAKLQPLDFKENAEQSRAAINKWVSNKTEGRITDVIPSEAINELTVLVLVNTIYFKGLWKSKFSPENTRKELFYKADGESCSASMMYQEGKFRYRRVAEGTQVLELPFKGDDITMVLILPKPEKSLAKVEKELTPEVLQEWLDELEEMMLVVHMPRFRIEDGFSLKEQLQDMGLVDLFSPEKSKLPGIVAEGRDDLYVSDAFHKAFLEVNEEGSEAAASTAVVIAGRSLNPNRVTFKANRPFLVFIREVPLNTIIFMGRVANPCVK | 3.0±0.1 × 10^2 M^−1s^−1 | 0.03 | – | – | 2.3±0.3 ×10^4 M^−1s^−1 | 0.30 | – | – | – | 45000 | – | – | – | – | Heparin-activated reactivity with factor IXa, % of wild-type (factor IXa): 3%; 1/K2 (Rapid; [2]): ~0.5^d
MKM: His-tagged recombinant β-antithrombin double mutant, Lys114 and Arg129 mutated to Met (protein, left off: His6, C-terminal, kept) HGSPVDICTAKPRDIPMNPMCIYRSPEKKATEDEGSEQKIPEATNRRVWELSKANSRFATTFYQHLADSKNDNDNIFLSPLSISTAFAMTKLGACNDTLQQLMEVFKFDTISEMTSDQIHFFFAKLNCMLYRKAQKSSKLVSANRLFGDKSLTFNETYQDISELVYGAKLQPLDFKENAEQSRAAINKWVSNKTEGRITDVIPSEAINELTVLVLVNTIYFKGLWKSKFSPENTRKELFYKADGESCSASMMYQEGKFRYRRVAEGTQVLELPFKGDDITMVLILPKPEKSLAKVEKELTPEVLQEWLDELEEMMLVVHMPRFRIEDGFSLKEQLQDMGLVDLFSPEKSKLPGIVAEGRDDLYVSDAFHKAFLEVNEEGSEAAASTAVVIAGRSLNPNRVTFKANRPFLVFIREVPLNTIIFMGRVANPCVK | 2.1±0.1 × 10^3 M^−1s^−1 | 0.21 | 3.5±0.5 ×10^2 M^−1s^−1 | 0.61 | 8.5±0.4 ×10^4 M^−1s^−1 | 1.1 | – | – | – | 18000 | 1.3±0.2×10^1 M^−1s^−1 | 0.24 | – | – | 1/K2 (Rapid; [2]): ~10^d; Observed rate constant kobs of pentasaccharide binding, no saturable increase (Rapid; over the range 0.5–20 μM heparin, I 0.04, pH 6, 25°C): ~ 60 s^−1
MMM: His-tagged recombinant β-antithrombin triple mutant, Lys114, Lys125 and Arg129 mutated to Met (protein, left off: His6, C-terminal, kept) HGSPVDICTAKPRDIPMNPMCIYRSPEKKATEDEGSEQKIPEATNRRVWELSKANSRFATTFYQHLADSKNDNDNIFLSPLSISTAFAMTKLGACNDTLQQLMEVFKFDTISEMTSDQIHFFFAMLNCMLYRKAQKSSKLVSANRLFGDKSLTFNETYQDISELVYGAKLQPLDFKENAEQSRAAINKWVSNKTEGRITDVIPSEAINELTVLVLVNTIYFKGLWKSKFSPENTRKELFYKADGESCSASMMYQEGKFRYRRVAEGTQVLELPFKGDDITMVLILPKPEKSLAKVEKELTPEVLQEWLDELEEMMLVVHMPRFRIEDGFSLKEQLQDMGLVDLFSPEKSKLPGIVAEGRDDLYVSDAFHKAFLEVNEEGSEAAASTAVVIAGRSLNPNRVTFKANRPFLVFIREVPLNTIIFMGRVANPCVK | – | 0.003 | – | – | – | 0.04 | – | – | – | – | 2.3±0.2 × 10^1 M^−1s^−1 | 0.43 | – | 60 | Heparin-activated reactivity with factor IXa, % of wild-type (factor IXa): 0.3%
